# Measurements from different studies.
# Protocols differ between the studies behind these lines.
# Target: Mitogen-activated protein kinase kinase kinase 4 (MAP3K4, Homo sapiens, UniProt Q9Y6R4)
Compound,observed,technique,concentration,remaining binding [%]
COc1cnc(Nc2cccc(S(N)(=O)=O)c2)nc1N1CCN(c2ccccc2)C(=O)C1,binding,competition with immobilised ligand,1 µM,100
O=C(NCC1CCOCC1)c1n[nH]cc1NC(=O)c1c(F)cccc1F,binding,competition with immobilised ligand,1 µM,100
CN(CCCC(F)(F)F)c1nccc(-c2cnn3ncccc23)n1,binding,,1 µM,81
O=C(c1ccc(Nc2ncc(Cl)c(-c3cc4ccccc4s3)n2)cc1)N1CCC(N2CCCC2)CC1,binding,competition with immobilised ligand,1 µM,33
C[C@@H]1CN(c2ccc3ncc(-c4ccc5[nH]nc(C6CC6)c5c4)n3n2)C[C@H](C)O1,binding,competition with immobilised ligand,0.5 µM,100
N#Cc1ccccc1CSc1nnc2c(n1)[nH]c1ccccc12,binding,competition with immobilised ligand,10 µM,100
c1cnn2ncc(-c3ccnc(N4CCC45COC5)n3)c2c1,binding,,1 µM,97
CN(C)C(=O)Cn1cc(-c2nc([C@@](C)(c3ccc(-c4cnc(N)nc4)cc3)C3CC3)no2)cn1,cell-free assay,competition with immobilised ligand,1 µM,91
CN(C)c1nccc(-c2cnc3ncccn23)n1,binding,,1 µM,100
CC(=O)N1CCC(c2ccc(C(=O)NC3=NCCN3)cc2C(F)(F)F)CC1,cell-free assay,competition with immobilised ligand,1 µM,81
N[C@H]1CCN(c2nccc(-c3cnn4ncccc34)n2)C1,binding,,1 µM,100
COc1ncc2cc3ccccc3nc2c1C#N,cell-free assay,competition with immobilised ligand,5 µM,91
C[C@@]1(Cc2ccc(C#N)cc2)C(=O)N(c2cc(Cl)cc(Cl)c2)c2ncc(C(=O)NC3(c4nc(C5CCC5)no4)CC3)n21,cell-free assay,competition with immobilised ligand,1 µM,100
CC(C)(C)c1ccc(-c2nc(CBr)nn2-c2cccc(O)c2)cc1,cell-free assay,competition with immobilised ligand,10 µM,91
CC1=C(C#N)C(c2ccc3c(c2)c(NC(=O)c2ccccc2C)nn3C)C(C#N)=C(C)N1,cell-free assay,competition with immobilised ligand,1 µM,84
Cc1cnn2ncc(-c3ccnc(N(C)C)n3)c2c1,binding,,1 µM,86
O=C(c1ccc(Nc2nccc(-c3cc4ccccc4s3)n2)cc1)N1CCC(N2CCCC2)CC1,binding,competition with immobilised ligand,1 µM,70
COc1ccc2c(O[C@@H]3C[C@H]4C(=O)N[C@]5(C(=O)O)CC5/C=C\CCCCC[C@H](NC(=O)OC5CCCC5)C(=O)N4C3)cc(-c3csc(NC(=O)C(C)C)n3)nc2c1C (some centres unmarked),cell-free assay,competition with immobilised ligand,1 µM,74
CNC(=O)[C@@H]1CC[C@@H](n2c(-c3ccc4cnccc4c3)nc3ccc(C(=O)NCc4cccc(C(N)=O)c4)cc32)C1,binding,competition with immobilised ligand,1 µM,100
C[C@H](c1ccnc(Nc2nc3ccc(-c4cc(N(C)C)ncn4)cc3[nH]2)c1)N1CCN(C(=O)CC(F)(F)F)CC1,cell-free assay,competition with immobilised ligand,0.1 µM,96
FC(F)(F)Oc1cccc(-c2cnc3ccc(-c4ccncc4)nn23)c1,cell-free assay,competition with immobilised ligand,5 µM,84
CCC(=O)N[C@H]1CC[C@@H](C(=O)N(C)c2ccc(-c3nc4ccccc4o3)cc2)C1,cell-free assay,competition with immobilised ligand,1 µM,100
O=C(NCCCN1CCOCC1)c1ccc(Nc2nccc(-c3cc4ccccc4s3)n2)cc1,binding,competition with immobilised ligand,1 µM,68
